Measurements published in ChEMBL document CHEMBL5120856, “New salicylic acid derivatives, double inhibitors of glycolate oxidase and lactate dehydrogenase, as effective agents decreasing oxalate production” (Eur J Med Chem, 2022).
Activity calls are given as the source filed them. No cut-off for these calls is given here.

Columns and labels:
[1] = target: T1, 2-Hydroxyacid oxidase 1 (Mus musculus) (UniProt Q9WU19); assay: Non-competitive mixed inhibition of N-terminal His-tagged mouse recombinant glycolate oxidase expressed in Escherichia coli BL21 (DE3) cells assessed as decrease in Vmax with increase in apparent Km using glycolate as substrate upto 60 microM
T1 sequence (whole entry): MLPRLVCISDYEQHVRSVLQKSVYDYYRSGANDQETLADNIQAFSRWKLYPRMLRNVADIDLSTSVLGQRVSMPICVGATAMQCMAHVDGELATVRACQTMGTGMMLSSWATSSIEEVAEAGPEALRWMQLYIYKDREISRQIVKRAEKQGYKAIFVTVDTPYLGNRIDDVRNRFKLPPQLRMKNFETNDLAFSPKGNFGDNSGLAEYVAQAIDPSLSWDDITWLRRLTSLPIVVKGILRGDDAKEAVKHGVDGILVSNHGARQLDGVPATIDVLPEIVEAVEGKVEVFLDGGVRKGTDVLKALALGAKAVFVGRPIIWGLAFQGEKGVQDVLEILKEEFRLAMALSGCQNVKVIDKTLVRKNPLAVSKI

2-Hydroxyacid oxidase 1 [2] = target: T2, 2-Hydroxyacid oxidase 1 (Mus musculus, UniProt Q9WU19); assay: Non-competitive mixed inhibition of N-terminal His-tagged mouse recombinant glycolate oxidase expressed in Escherichia coli BL21 (DE3) cells assessed as inhibition constant using varying concentration of glycolate as substrate measured every 60 sec for 15 mins by Amplex red and horseradish peroxidase based fluorescence assay
T2 sequence (Q9WU19 whole entry): T1 sequence (whole entry)

HEK293 = assay: Cytotoxicity against HEK293 cells assessed as reduction in cell viability upto 50 uM measured after 48 hrs by MTT assay; type: toxicity, cell-based; conditions: human, hek293, 48 h
[3] = Inhibition of GO/LDHA in hyperoxaluric-primary hepatocyte isolated from Grhpr-knockdown PH2 C57BL/6 mouse measured at 24 hrs in the presence of 10 mM glycolate; type: cell-based
Outline: (§1)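 Grhpr-/- hepatocytes with 10 mM glycolate; eight inhibitor concentrations per replicate; colorimetric extracellular oxalate at 24 or 48 h; EC50 as mean of three/four replicates ± SD.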

Hepatocyte [4] = assay: Cytotoxicity against hyperoxaluric-primary hepatocyte isolated from Hoga1-knockdown PH3 C57BL/6 mouse assessed as cell death at 10 uM by MTS assay; type: toxicity, cell-based; conditions: hepatocytes, Hoga1-knockdown PH3, 10 µM
Outline: (§2)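 Primary hepatocytes from Agxt1-/- (PH1, 5 mM glycolate), Grhpr-/- (PH2, 10 mM glycolate) or Hoga1-/- (PH3, 10 mM hydroxyproline) mice, incubated with inhibitor at 10 μM; viability followed through the oxalate assay by MTS tetrazolium method.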

Hepatocyte [5] = assay: Cytotoxicity against hyperoxaluric-primary hepatocyte isolated from Grhpr-knockdown PH2 C57BL/6 mouse assessed as cell death at 10 uM by MTS assay; type: toxicity, cell-based; conditions: hepatocytes, Grhpr-knockdown PH2 (primary hyperoxaluria type 2); outline: as §2
[6] = Inhibition of GO/LDHA in hyperoxaluric-primary hepatocyte isolated from Grhpr-knockdown PH2 C57BL/6 mouse measured at 48 hrs in the presence of 10 mM glycolate; type: cell-based; outline: as §1
Hepatocyte [7] = assay: Inhibition of GO/LDHA in hyperoxaluric-primary hepatocyte isolated from Agxt1 knockdown PH1 C57BL/6 mouse assessed as reduction in extracellular oxalate concentration at 10 uM measured at 48 hrs in the presence of glycolate relative to control; type: cell-based; parameters: scale not given: the % may be the effect or the level left
Outline: (§3)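 Agxt1-/- mouse primary hepatocytes cultured with 5 mM glycolate, inhibitor at 10 μM; extracellular oxalate measured by colorimetric kit 24 and 48 h after inhibitor addition; relative oxalate = oxalate with inhibitor over oxalate without inhibitor; negative values mean below detection limit; mean of three/four replicates ± SD.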

[8] = Inhibition of GO/LDHA in hyperoxaluric-primary hepatocyte isolated from Agxt1 knockdown PH1 C57BL/6 mouse measured at 24 hrs in the presence of 5 mM glycolate; type: cell-based
Outline: (§4)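 Agxt1-/- hepatocytes with 5 mM glycolate; eight inhibitor concentrations per replicate; extracellular oxalate measured colorimetrically at 24 or 48 h; EC50 as mean of three/four replicates ± SD.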

[9] = target: T3, L-lactate dehydrogenase A chain (Homo sapiens, UniProt P00338); assay: Non-competitive inhibition of human recombinant LDHA assessed as inhibition constant using varying concentration of pyruvate as substrate preincubated for 10 mins followed by substrate addition and measured every 60 sec for 10 mins in the presence of NADH by fluorescence assay
[10] = target: T4, L-lactate dehydrogenase B chain (Homo sapiens, UniProt P07195); assay: Non-competitive inhibition of human recombinant LDHB assessed as inhibition constant using varying concentration of pyruvate as substrate preincubated for 10 mins followed by substrate addition and measured every 60 sec for 10 mins in the presence of NADH by fluorescence assay
T4 sequence (P07195 whole entry): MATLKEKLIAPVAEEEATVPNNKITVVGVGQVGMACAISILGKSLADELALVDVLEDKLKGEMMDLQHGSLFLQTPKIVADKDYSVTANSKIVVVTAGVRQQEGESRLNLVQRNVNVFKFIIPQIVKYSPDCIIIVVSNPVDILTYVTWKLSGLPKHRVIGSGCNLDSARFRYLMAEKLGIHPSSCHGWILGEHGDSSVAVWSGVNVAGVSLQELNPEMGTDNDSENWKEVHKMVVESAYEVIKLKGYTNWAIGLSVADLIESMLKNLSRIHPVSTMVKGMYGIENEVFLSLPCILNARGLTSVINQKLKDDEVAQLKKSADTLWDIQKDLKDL

2-Hydroxyacid oxidase 1 [11] = target: T2, 2-Hydroxyacid oxidase 1; assay: Inhibition of N-terminal His-tagged mouse recombinant glycolate oxidase expressed in Escherichia coli BL21 (DE3) cells using glycolate as substrate preincubated for 10 mins followed by substrate addition and measured after 10 mins by Amplex red and horseradish peroxidase based fluorescence assay
[12] = target: T4, L-lactate dehydrogenase B chain; assay: Inhibition of human recombinant LDHB using pyruvate as substrate preincubated for 10 mins followed by substrate addition and measured every 60 sec for 10 mins in the presence of NADH by fluorescence assay
2-Hydroxyacid oxidase 1 [13] = target: T5, 2-Hydroxyacid oxidase 1 (Homo sapiens, UniProt Q9UJM8); assay: Non-competitive mixed inhibition of N-terminal His-tagged human recombinant glycolate oxidase expressed in Escherichia coli BL21 (DE3) cells assessed as inhibition constant using varying concentration of glycolate as substrate measured every 60 sec for 15 mins by Amplex red and horseradish peroxidase based fluorescence assay
T5 sequence (Q9UJM8 whole entry): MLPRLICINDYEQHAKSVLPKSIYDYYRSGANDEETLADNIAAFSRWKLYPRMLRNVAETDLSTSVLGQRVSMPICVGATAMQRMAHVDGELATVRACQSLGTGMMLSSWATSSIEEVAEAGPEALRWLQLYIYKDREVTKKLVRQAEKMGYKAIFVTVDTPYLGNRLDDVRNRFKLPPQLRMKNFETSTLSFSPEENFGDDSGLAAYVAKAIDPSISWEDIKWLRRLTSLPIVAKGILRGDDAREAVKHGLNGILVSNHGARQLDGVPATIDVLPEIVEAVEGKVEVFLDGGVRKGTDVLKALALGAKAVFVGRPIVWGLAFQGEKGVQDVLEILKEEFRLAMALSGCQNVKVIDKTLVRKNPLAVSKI

Hepatocyte [14] = assay: Cytotoxicity against hyperoxaluric-primary hepatocyte isolated from Agxt1-knockdown PH1 C57BL/6 mouse assessed as cell death at 10 uM by MTS assay; type: toxicity, cell-based; conditions: hepatocytes, Agxt1-knockdown PH1, 10 µM; outline: as §2
[15] = Inhibition of GO/LDHA in hyperoxaluric-primary hepatocyte isolated from Agxt1 knockdown PH1 C57BL/6 mouse measured at 48 hrs in the presence of 5 mM glycolate; type: cell-based; outline: as §4
Hepatocyte [16] = assay: Inhibition of GO/LDHA in hyperoxaluric-primary hepatocyte isolated from Grhpr-knockdown PH2 C57BL/6 mouse assessed as relative oxalate output at 10 uM measured at 48 hrs in the presence of glycolate relative to control; type: cell-based
Outline: (§5)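 Grhpr-/- mouse primary hepatocytes cultured with 10 mM glycolate, inhibitor at 10 μM; extracellular oxalate determined colorimetrically at 24 and 48 h post-treatment, expressed relative to untreated medium (RO); negative RO means below detection limit; three/four replicates, mean ± SD.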

Hepatocyte [17] = assay: Inhibition of GO/LDHA in hyperoxaluric-primary hepatocyte isolated from Hoga1-knockdown PH3 C57BL/6 mouse assessed as relative oxalate output at 10 uM measured at 48 hrs in the presence of hydroxyproline relative to control; type: cell-based
Outline: (§6)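 Hoga1-/- mouse primary hepatocytes challenged with 10 mM hydroxyproline, inhibitor 10 μM; extracellular oxalate measured by colorimetric kit 24 and 48 h after dosing, given as ratio to oxalate without inhibitor; negative values are below detection limit; mean of three/four replicates ± SD.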

Hepatocyte [18] = assay: Inhibition of GO/LDHA in hyperoxaluric-primary hepatocyte isolated from Agxt1 knockdown PH1 C57BL/6 mouse assessed as relative oxalate output at 10 uM measured at 24 hrs in the presence of glycolate relative to control; type: cell-based; outline: as §3
[19] = target: T6, Prostaglandin G/H synthase 2 (Homo sapiens, UniProt P35354); assay: Inhibition of human COX-2 using arachidonic acid as substrate measured every 60 sec for 10 mins by fluorescence based assay
T6 sequence (P35354 whole entry): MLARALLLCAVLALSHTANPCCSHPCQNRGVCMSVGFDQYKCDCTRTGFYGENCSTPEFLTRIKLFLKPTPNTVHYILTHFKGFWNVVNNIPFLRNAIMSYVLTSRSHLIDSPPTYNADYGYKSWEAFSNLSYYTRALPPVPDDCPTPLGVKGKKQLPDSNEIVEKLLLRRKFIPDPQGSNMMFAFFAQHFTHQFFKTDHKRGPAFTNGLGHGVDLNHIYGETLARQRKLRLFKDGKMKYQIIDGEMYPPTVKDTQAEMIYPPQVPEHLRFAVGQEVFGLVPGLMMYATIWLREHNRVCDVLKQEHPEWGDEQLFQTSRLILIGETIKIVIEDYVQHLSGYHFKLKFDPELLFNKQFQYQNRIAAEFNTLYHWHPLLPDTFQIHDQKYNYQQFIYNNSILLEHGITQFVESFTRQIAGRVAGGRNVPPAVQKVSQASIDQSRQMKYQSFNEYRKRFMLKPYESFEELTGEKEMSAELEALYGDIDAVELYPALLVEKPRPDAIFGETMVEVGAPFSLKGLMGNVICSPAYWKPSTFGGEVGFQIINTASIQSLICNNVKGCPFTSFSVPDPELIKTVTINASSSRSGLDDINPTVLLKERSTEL

Hepatocyte [20] = assay: Inhibition of GO/LDHA in hyperoxaluric-primary hepatocyte isolated from Agxt1 knockdown PH1 C57BL/6 mouse assessed as relative oxalate output at 10 uM measured at 48 hrs in the presence of glycolate relative to control; type: cell-based; outline: as §3
[21] = target: T3, L-lactate dehydrogenase A chain; assay: Inhibition of human recombinant LDHA using pyruvate as substrate preincubated for 10 mins followed by substrate addition and measured every 60 sec for 10 mins in the presence of NADH by fluorescence assay
Hepatocyte [22] = assay: Inhibition of GO/LDHA in hyperoxaluric-primary hepatocyte isolated from Hoga1-knockdown PH3 C57BL/6 mouse assessed as relative oxalate output at 10 uM measured at 24 hrs in the presence of hydroxyproline relative to control; type: cell-based; outline: as §6
2-Hydroxyacid oxidase 1 [23] = target: T5, 2-Hydroxyacid oxidase 1; assay: Inhibition of N-terminal His-tagged human recombinant glycolate oxidase expressed in Escherichia coli BL21 (DE3) cells using glycolate as substrate preincubated for 10 mins followed by substrate addition and measured after 10 mins by Amplex red and horseradish peroxidase based fluorescence assay
Hepatocyte [24] = assay: Inhibition of GO/LDHA in hyperoxaluric-primary hepatocyte isolated from Grhpr-knockdown PH2 C57BL/6 mouse assessed as relative oxalate output at 10 uM measured at 24 hrs in the presence of glycolate relative to control; type: cell-based; outline: as §5
[25] = target: T7, 2-Hydroxyacid oxidase 1 (Homo sapiens) (UniProt Q9UJM8); assay: Non-competitive mixed inhibition of N-terminal His-tagged human recombinant glycolate oxidase expressed in Escherichia coli BL21 (DE3) cells assessed as decrease in Vmax with increase in apparent Km using glycolate as substrate upto 60 microM
T7 sequence (whole entry): T5 sequence (Q9UJM8 whole entry)

[26] = target: T3, L-lactate dehydrogenase A chain; assay: Non-competitive inhibition of human recombinant LDHA assessed as decrease in Vmax with no effect on Km using pyruvate as substrate upto 20 uM

| SMILES | Activity (HEK293) | Activity (Hepatocyte [4]) | Activity (Hepatocyte [5]) | Ki [9] [nM] | IC50 (2-Hydroxyacid oxidase 1 [11]) [nM] | IC50 [12] [nM] | Ki (2-Hydroxyacid oxidase 1 [13]) [nM] | Activity (Hepatocyte [14]) | fold change (FC) (Hepatocyte [16]) | fold change (FC) (Hepatocyte [17]) | fold change (FC) (Hepatocyte [18]) | IC50 [19] [nM] | fold change (FC) (Hepatocyte [20]) | IC50 [21] [nM] | fold change (FC) (Hepatocyte [22]) | IC50 (2-Hydroxyacid oxidase 1 [23]) [nM] | fold change (FC) (Hepatocyte [24]) | other results |
| --- | --- | --- | --- | --- | --- | --- | --- | --- | --- | --- | --- | --- | --- | --- | --- | --- | --- | --- |
| O=Cc1ccc(-c2ccc(O)c(C(=O)O)c2)o1 | Non-Toxic | Non-Toxic | Non-Toxic | 1400 | 14400 | 29000 | 18200 | Non-Toxic | – | – | – | – | – | – | – | – | – | inhibition [1]: Active; Ki (2-Hydroxyacid oxidase 1 [2]): 7900 nM; EC50 [3]: 1800 nM; EC50 [6]: 1900 nM; Activity (Hepatocyte [7]): 60%; EC50 [8]: 3500 nM; Ki [10]: 12900 nM; EC50 [15]: 8400 nM |
| C#CCCCC(=O)Nc1ccc(C(=O)c2ccc(NCc3ccc(-c4ccc(O)c(C(=O)O)c4)o3)cc2)cc1.N | Non-Toxic | Non-Toxic | Non-Toxic | – | 1300 | 300 | – | Non-Toxic | 0.52 | 0.14 | 0.5 | 36000 | 0.79 | 500 | 0.2 | 2400 | 0.4 | – |
| N.O=C(O)c1cc(-c2ccc(CNc3ccc(Br)cc3)o2)ccc1O | Non-Toxic | Non-Toxic | Non-Toxic | 900 | 3100 | 1100 | 1100 | Non-Toxic | 0.56 | 0.18 | 0.19 | 35000 | 0.57 | 600 | 0.26 | 4200 | 0.41 | inhibition [25]: Active; inhibition [26]: Active |
